Source: ChEMBL document CHEMBL1127676, “Structure-activity relationships in a series of 5-[(2,5-dihydroxybenzyl)amino]salicylate inhibitors of EGF-receptor-associated tyrosine kinase: importance of additional hydrophobic aromatic interactions” (J Med Chem, 1994)

Columns and labels:
[1] = biological target: T1, Epidermal growth factor receptor (Homo sapiens, UniProt P00533); assay: Inhibition of EGFR(epidermal growth factor receptor) autophosphorylation in ER22 cell membranes
[2] = biological target: T1, Epidermal growth factor receptor; assay: Inhibitory potency against protein tyrosine kinase activity associated with EGFR was evaluated using ER 22 cell membrane
[3] = Inhibition of PKA(protein kinase-A)
[4] = biological target: Protein kinase C (PKC); assay: Inhibition of rat PKC(protein kinase-C); assay type: protein assay
In short: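 PKC partially purified from rat brain by DEAE-cellulose chromatography and assayed in vitro with a commercial PKC assay kit; inhibitors tested for inhibition of the kinase activity.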

[5] = biological target: T1, Epidermal growth factor receptor; conditions: ER 22; 10 uM
[6] = biological target: T1, Epidermal growth factor receptor; conditions: ER 22; 10 uM; remark: listed apart in the source
[7] = biological target: T1, Epidermal growth factor receptor; conditions: 5 uM
[8] = biological target: T1, Epidermal growth factor receptor; conditions: ER 22; 10 uM; remark: listed apart in the source
[9] = biological target: T1, Epidermal growth factor receptor; conditions: ER 22; 100 uM
[10] = biological target: T1, Epidermal growth factor receptor; conditions: ER 22; 10 uM; remark: listed apart in the source
[11] = biological target: T1, Epidermal growth factor receptor; conditions: 20 uM

T1 sequence (P00533 whole entry): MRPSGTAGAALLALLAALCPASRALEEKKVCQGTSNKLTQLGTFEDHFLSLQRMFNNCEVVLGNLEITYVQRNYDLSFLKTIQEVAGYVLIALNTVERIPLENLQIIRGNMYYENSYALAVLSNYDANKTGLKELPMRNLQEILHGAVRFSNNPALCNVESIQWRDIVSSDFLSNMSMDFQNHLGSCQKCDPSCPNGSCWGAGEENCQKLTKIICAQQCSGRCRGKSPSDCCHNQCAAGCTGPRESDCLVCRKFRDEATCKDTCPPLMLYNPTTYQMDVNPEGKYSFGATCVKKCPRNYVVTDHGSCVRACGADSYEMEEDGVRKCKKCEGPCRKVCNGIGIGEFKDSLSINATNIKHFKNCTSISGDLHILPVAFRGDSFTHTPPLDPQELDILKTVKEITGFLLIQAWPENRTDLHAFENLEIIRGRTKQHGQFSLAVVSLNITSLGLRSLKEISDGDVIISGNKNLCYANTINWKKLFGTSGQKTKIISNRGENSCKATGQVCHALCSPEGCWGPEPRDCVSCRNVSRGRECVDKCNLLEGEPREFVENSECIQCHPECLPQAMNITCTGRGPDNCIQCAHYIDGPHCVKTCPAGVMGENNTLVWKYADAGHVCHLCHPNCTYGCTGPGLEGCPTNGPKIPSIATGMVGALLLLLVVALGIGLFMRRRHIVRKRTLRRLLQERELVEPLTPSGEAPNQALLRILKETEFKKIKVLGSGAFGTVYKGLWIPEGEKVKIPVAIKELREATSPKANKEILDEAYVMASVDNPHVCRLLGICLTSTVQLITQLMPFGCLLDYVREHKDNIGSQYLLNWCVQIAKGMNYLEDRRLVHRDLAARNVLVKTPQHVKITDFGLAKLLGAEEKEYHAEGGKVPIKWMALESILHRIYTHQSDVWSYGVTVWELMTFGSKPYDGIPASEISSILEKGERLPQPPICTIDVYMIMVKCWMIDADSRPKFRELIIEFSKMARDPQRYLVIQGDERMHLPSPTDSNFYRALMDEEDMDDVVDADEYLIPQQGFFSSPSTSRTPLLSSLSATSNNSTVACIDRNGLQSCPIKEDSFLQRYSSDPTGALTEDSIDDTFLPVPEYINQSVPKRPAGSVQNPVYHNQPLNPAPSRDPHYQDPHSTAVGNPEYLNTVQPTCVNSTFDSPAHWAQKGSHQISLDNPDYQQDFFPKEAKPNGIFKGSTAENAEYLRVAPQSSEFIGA

Compound	IC50 [2]	other results
O=C(OCCCc1ccccc1)c1cc(NCc2cc(O)ccc2O)ccc1O	0.03 µM	IC50 [1]: 0.7 µM; IC50 [3]: 11 µM; IC50 [4]: > 20 µM
COC(=O)c1cc(NCc2cc(O)ccc2O)ccc1O	0.6 µM	IC50 [1]: 1 µM; IC50 [3]: 150 µM; IC50 [4]: 400 µM
O=C(Cc1cc(NCc2cc(O)ccc2O)ccc1O)NOCc1ccccc1	1 µM	–
CONC(=O)c1cc(/N=C/c2cc(O)ccc2O)ccc1O	27 µM	–
CCOC(=O)Cc1cc(NCc2cc(O)ccc2O)ccc1O	7 µM	–
O=C(OCCc1ccccc1)c1cc(NCc2cc(O)ccc2O)ccc1O	0.13 µM	IC50 [1]: 0.2 µM; IC50 [3]: 4 µM
O=C(O)Cc1cc(NCc2cc(O)ccc2O)ccc1O	6 µM	–
CC(COC(=O)c1cc(NCc2cc(O)ccc2O)ccc1O)Cc1ccccc1 (centres undefined)	0.36 µM	–
COC(=O)Cc1cc(/N=C/c2cc(O)ccc2O)ccc1O	100 µM	–
O=C(OCC1CCCCC1)c1cc(NCc2cc(O)ccc2O)ccc1O	1.2 µM	–
CCOP(=O)(Cc1cc(/N=C/c2cc(O)ccc2O)ccc1O)OCC	> 100 µM	–
CC(C)CCCC(C)CCOC(=O)c1cc(NCc2cc(O)ccc2O)ccc1O (centres undefined)	7 µM	IC50 [1]: 25 µM; IC50 [3]: 10 µM
O=C(Oc1cccc2ccccc12)c1cc(NCc2cc(O)ccc2O)ccc1O	0.11 µM	–
CC(C)CCCC(C)CCOC(=O)c1cc(/N=C/c2cc(O)ccc2O)ccc1O (centres undefined)	–	inhibition [5]: 20%
CC(COC(=O)c1cc(/N=C/c2cc(O)ccc2O)ccc1O)CC(C)(C)C (centres undefined)	> 10 µM	–
CCOP(=O)(Cc1cc(NCc2cc(O)ccc2O)ccc1O)OCC	4 µM	–
O=C(OCc1ccccc1)c1cc(NCc2cc(O)ccc2O)ccc1O	0.08 µM	–
CC(C)(C)CCOC(=O)c1cc(/N=C/c2cc(O)ccc2O)ccc1O	–	inhibition [6]: 10%
O=C(Oc1cccc(O)c1)c1cc(NCc2cc(O)ccc2O)ccc1O	0.09 µM	–
CC(C)c1ccc(COC(=O)c2cc(NCc3cc(O)ccc3O)ccc2O)cc1	1 µM	–
O=C(O)c1cc(NCc2cc(O)ccc2O)ccc1O [LAVENDUSTIN C]	–	IC50 [3]: > 100 µM; IC50 [4]: > 100 µM
CC(CCOC(=O)c1cc(NCc2cc(O)ccc2O)ccc1O)CC(C)(C)C (centres undefined)	> 1 µM	–
CC(COC(=O)c1cc(NCc2cc(O)ccc2O)ccc1O)CC(C)(C)C (centres undefined)	~4 µM	IC50 [1]: 8 µM; IC50 [3]: 10 µM; IC50 [4]: 300 µM
CCOC(=O)c1cc(NCc2cc(O)ccc2O)ccc1O	0.4 µM	–
O=C(NOCc1ccccc1)c1cc(/N=C/c2cc(O)ccc2O)ccc1O	–	inhibition [7]: 43%; inhibition [8]: 8%
CC(C)(C)CCOC(=O)c1cc(NCc2cc(O)ccc2O)ccc1O	0.7 µM	–
COC(=O)Cc1cc(NCc2cc(O)ccc2O)ccc1O	3 µM	–

Compound	IC50 [2]	other results
Cc1cc(C)cc(COC(=O)c2cc(NCc3cc(O)ccc3O)ccc2O)c1	3 µM	–
COC(=O)c1cc(/N=C/c2cc(O)ccc2O)ccc1O	–	inhibition [9]: 56%
CC(C)(C)OC(=O)c1cc(NCc2cc(O)ccc2O)ccc1O	1 µM	–
CC(CCOC(=O)c1cc(NCc2cc(O)ccc2O)ccc1O)c1ccccc1 (centres undefined)	0.4 µM	–
CONC(=O)c1cc(NCc2cc(O)ccc2O)ccc1O	0.3 µM	–
CC(C)(C)ONC(=O)Cc1cc(/N=C/c2cc(O)ccc2O)ccc1O	31 µM	–
CCOC(=O)c1cc(/N=C/c2cc(O)ccc2O)ccc1O	50 µM	–
O=C(O)Cc1cc(/N=C/c2cc(O)ccc2O)ccc1O	35 µM	–
O=P(O)(O)Cc1cc(NCc2cc(O)ccc2O)ccc1O	3 µM	–
CC(C)(C)ONC(=O)c1cc(/N=C/c2cc(O)ccc2O)ccc1O	–	inhibition [10]: 20%
O=C(Oc1ccc2ccccc2c1)c1cc(NCc2cc(O)ccc2O)ccc1O	0.09 µM	–
CC(CCOC(=O)c1cc(/N=C/c2cc(O)ccc2O)ccc1O)CC(C)(C)C (centres undefined)	–	inhibition [10]: 20%
O=C(OC/C=C/c1ccccc1)c1cc(NCc2cc(O)ccc2O)ccc1O	1.3 µM	–
O=C(NO)c1cc(NCc2cc(O)ccc2O)ccc1O	0.4 µM	–
O=C(Cc1cc(/N=C/c2cc(O)ccc2O)ccc1O)NOCc1ccccc1	50 µM	–
CCOC(=O)Cc1cc(/N=C/c2cc(O)ccc2O)ccc1O	100 µM	–
CC(C)(C)ONC(=O)Cc1cc(NCc2cc(O)ccc2O)ccc1O	5 µM	–
O=C(O)c1cc(/N=C/c2cc(O)ccc2O)ccc1O	5 µM	–
CC(C)(C)ONC(=O)c1cc(NCc2cc(O)ccc2O)ccc1O	0.1 µM	inhibition [11]: 35%
O=C(OCCC12C[C@H]3C[C@@H](C1)C[C@@H](C2)C3)c1cc(NCc2cc(O)ccc2O)ccc1O	> 5 µM	–
O=C(Oc1ccccc1)c1cc(NCc2cc(O)ccc2O)ccc1O	0.07 µM	–
O=C(NOCc1ccccc1)c1cc(NCc2cc(O)ccc2O)ccc1O	0.05 µM	–
CCCCCCCCCCCCCCCCOC(=O)c1cc(NCc2cc(O)ccc2O)ccc1O	> 5 µM	–
O=C(OCCCCc1ccccc1)c1cc(NCc2cc(O)ccc2O)ccc1O	0.4 µM	–
CC(C)(C)OC(=O)c1cc(/N=C/c2cc(O)ccc2O)ccc1O	–	inhibition [10]: 15%
O=C(Oc1ccc(-c2ccccc2)cc1)c1cc(NCc2cc(O)ccc2O)ccc1O	5 µM	–
